Activity calls are given as the source filed them. The rule behind the calls is not given here.
Experiments:
WI-38 = assay: Cytotoxicity against human WI-38 cells assessed as reduction in cell viability after 48 hrs by MTT assay; format: cell-based; conditions: WI-38, 48 h
In short: (§1)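 Cells from ATCC grown in DMEM with 10% FBS, insulin and 1% penicillin-streptomycin. Plated at 1.2-1.8 × 10,000 cells/well for 24 h, then exposed to compounds in DMSO vehicle for 48 h. MTT 0.5 mg/ml added for 2 h; absorbance read at 570 nm. Experiments run in triplicate.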

HCT-116 [1] = assay: Induction of cell cycle arrest in human HCT-116 cells assessed as cell accumulation at pre-G1 phase at IC50 concentration after 24 hrs by propidium iodide staining based flow cytometric analysis (reference value: 2.02%); format: functional
HCT-116 [2] = assay: Induction of cell cycle arrest in human HCT-116 cells assessed as cell accumulation at G1 phase at IC50 concentration after 24 hrs by propidium iodide staining based flow cytometric analysis (reference value: 46.95%); format: functional
HCT-116 [3] = assay: Induction of cell cycle arrest in human HCT-116 cells assessed as cell accumulation at S phase at IC50 concentration after 24 hrs by propidium iodide staining based flow cytometric analysis (reference value: 37.66%); format: functional
HCT-116 [4] = assay: Induction of cell cycle arrest in human HCT-116 cells assessed as cell accumulation at G2/M phase at IC50 concentration after 24 hrs by propidium iodide staining based flow cytometric analysis (reference value: 15.39%); format: functional
HCT-116 [5] = assay: Induction of cell cycle arrest in human HCT-116 cells assessed as cell increase in accumulation at G2/M phase at IC50 concentration after 24 hrs by propidium iodide staining based flow cytometric analysis; format: functional
HCT-116 [6] = assay: Induction of apoptosis in human HCT-116 cells assessed as early apoptotic cells at IC50 concentration after 24 hrs by annexin-V-FITC/PI staining based flow cytometric analysis (reference value: 0.34%); format: functional
HCT-116 [7] = assay: Induction of apoptosis in human HCT-116 cells assessed as late apoptotic cells at IC50 concentration after 24 hrs by annexin-V-FITC/PI staining based flow cytometric analysis (reference value: 1.31%); format: functional
HCT-116 [8] = assay: Induction of apoptosis in human HCT-116 cells assessed as increase in early apoptotic cells at IC50 concentration after 24 hrs by annexin-V-FITC/PI staining based flow cytometric analysis; format: functional
HCT-116 [9] = assay: Induction of apoptosis in human HCT-116 cells assessed as increase in late apoptotic cells at IC50 concentration after 24 hrs by annexin-V-FITC/PI staining based flow cytometric analysis; format: functional
HCT-116 [10] = assay: Induction of apoptosis in human HCT-116 cells assessed as increase in caspace-3 protein expression at IC50 concentration after 24 hrs by ELISA; format: functional
In short: (§2)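 Cells treated at IC50 for 24 h and lysed in cell extraction buffer. Lysate diluted in standard diluent buffer and human caspase-3, -7, -9, Bax and Bcl-2 quantified by immunoassay kit (pg/mL). Fold change calculated against untreated control cells.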

HCT-116 [11] = assay: Induction of apoptosis in human HCT-116 cells assessed as increase in caspace-7 protein expression at IC50 concentration after 24 hrs by ELISA; format: functional; in short: as §2
HCT-116 [12] = assay: Induction of apoptosis in human HCT-116 cells assessed as increase in caspace-9 protein expression at IC50 concentration after 24 hrs by ELISA; format: functional; in short: as §2
HCT-116 [13] = assay: Induction of apoptosis in human HCT-116 cells assessed as increase in Bax protein expression at IC50 concentration after 24 hrs by ELISA; format: functional; in short: as §2
HCT-116 [14] = assay: Induction of apoptosis in human HCT-116 cells assessed as decrease in Bcl-2 protein expression at IC50 concentration after 24 hrs by ELISA; format: functional; in short: as §2
HCT-116 [15] = assay: Induction of apoptosis in human HCT-116 cells assessed as increase in Bax/Bcl-2 ratio at IC50 concentration after 24 hrs by ELISA; format: functional, cell-based; in short: as §2
[16] = biological target: T1, Receptor tyrosine-protein kinase erbB-2 (Homo sapiens, UniProt P04626); assay: Inhibition of HER2 (unknown origin) at 10 uM relative to control
In short: (§3)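 Cell-free immunoassay kit measuring EGFR T790M/HER2 kinase inhibition. Percent inhibition screened at 10 µM. IC50 obtained from four concentrations (0.01-10 µM) by fitting E(%) = Emax/(1+[I]/ID50) to a dose-response curve. Mean of two independent replicates.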

[17] = biological target: Epidermal growth factor receptor (Homo sapiens, UniProt P00533, T790M); assay: Inhibition of EGFR T790M mutant (unknown origin)
[18] = biological target: T1, Receptor tyrosine-protein kinase erbB-2; assay: Inhibition of HER2 (unknown origin); in short: as §3
Mus musculus [19] = assay: Anticonvulsant activity against mouse model of LiCa/pilocarpine-induced status epilepticus assessed as mean power frequency at 20 mg/kg, po for 10 days by EEG method relative to control; format: functional; conditions: time 10 day
In short: (§4)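 Male mice (20-30 g), five per group, dosed orally once daily for 10 days. Status epilepticus was then induced with LiCa (3 mEq/kg i.p.), atropine sulfate (1 mg/kg i.p.) 30 min before pilocarpine, and pilocarpine HCl (300 mg/kg i.p.) 2 h after LiCa. Normal controls received oral distilled water. Comparators were untreated SE, phenytoin and lamotrigine. One-way ANOVA with Tukey post-hoc; mean ± SD.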

Mus musculus [20] = assay: Anticonvulsant activity against mouse model of LiCa/pilocarpine-induced status epilepticus assessed as spectral edge frequency at 20 mg/kg, po for 10 days by EEG method relative to control; format: functional; conditions: time 10 day; in short: as §4
Mus musculus [21] = assay: Anticonvulsant activity against mouse model of LiCa/pilocarpine-induced status epilepticus assessed as total power at 20 mg/kg, po for 10 days by EEG method relative to control; format: functional; conditions: time 10 day; in short: as §4
Mus musculus [22] = assay: Anticonvulsant activity against mouse model of LiCa/pilocarpine-induced status epilepticus assessed as amplitude at 20 mg/kg, po for 10 days by EEG method relative to control; format: functional; conditions: time 10 day; in short: as §4
Mus musculus [23] = assay: Anticonvulsant activity against mouse model of LiCa/pilocarpine-induced status epilepticus assessed as amplitude density at 20 mg/kg, po for 10 days by EEG method relative to control; format: functional; conditions: time 10 day; in short: as §4
Mus musculus [24] = assay: Anticonvulsant activity against mouse model of LiCa/pilocarpine-induced status epilepticus assessed as power pV2 at 20 mg/kg, po for 10 days by EEG method relative to control; format: functional; conditions: time 10 day; in short: as §4
Mus musculus [25] = assay: Anticonvulsant activity against mouse model of LiCa/pilocarpine-induced status epilepticus assessed as total power density at 20 mg/kg, po for 10 days by EEG method relative to control; format: functional; conditions: time 10 day; in short: as §4
Mus musculus [26] = assay: Anticonvulsant activity against mouse model of LiCa/pilocarpine-induced status epilepticus assessed as delta at 20 mg/kg, po for 10 days by EEG method relative to control; format: functional; conditions: time 10 day; in short: as §4
Mus musculus [27] = assay: Anticonvulsant activity against mouse model of LiCa/pilocarpine-induced status epilepticus assessed as theta at 20 mg/kg, po for 10 days by EEG method relative to control; format: functional; conditions: time 10 day; in short: as §4
Mus musculus [28] = assay: Anticonvulsant activity against mouse model of LiCa/pilocarpine-induced status epilepticus assessed as alpha at 20 mg/kg, po for 10 days by EEG method relative to control; format: functional; conditions: time 10 day; in short: as §4
Mus musculus [29] = assay: Anticonvulsant activity against mouse model of LiCa/pilocarpine-induced status epilepticus assessed as MDA level in brain at 20 mg/kg, po for 10 days by calorimetric method relative to control; format: functional; conditions: time 10 day; in short: as §4
Mus musculus [30] = assay: Anticonvulsant activity against mouse model of LiCa/pilocarpine-induced status epilepticus assessed as GSH level in brain at 20 mg/kg, po for 10 days by calorimetric method relative to control; format: functional; conditions: time 10 day; in short: as §4
Mus musculus [31] = assay: Anticonvulsant activity against mouse model of LiCa/pilocarpine-induced status epilepticus assessed as GABA level in brain at 20 mg/kg, po for 10 days by ELISA relative to control; format: functional; conditions: time 10 day; in short: as §4
Mus musculus [32] = assay: Anticonvulsant activity against mouse model of LiCa/pilocarpine-induced status epilepticus assessed as Glutamate level in brain at 20 mg/kg, po for 10 days by ELISA relative to control; format: functional; conditions: time 10 day; in short: as §4
MCF7 = assay: Cytotoxicity against human MCF7 cells assessed as reduction in cell viability after 48 hrs by MTT assay; format: functional, cell-based; conditions: MCF7, 48 h; in short: as §1

T1 sequence (P04626 whole entry): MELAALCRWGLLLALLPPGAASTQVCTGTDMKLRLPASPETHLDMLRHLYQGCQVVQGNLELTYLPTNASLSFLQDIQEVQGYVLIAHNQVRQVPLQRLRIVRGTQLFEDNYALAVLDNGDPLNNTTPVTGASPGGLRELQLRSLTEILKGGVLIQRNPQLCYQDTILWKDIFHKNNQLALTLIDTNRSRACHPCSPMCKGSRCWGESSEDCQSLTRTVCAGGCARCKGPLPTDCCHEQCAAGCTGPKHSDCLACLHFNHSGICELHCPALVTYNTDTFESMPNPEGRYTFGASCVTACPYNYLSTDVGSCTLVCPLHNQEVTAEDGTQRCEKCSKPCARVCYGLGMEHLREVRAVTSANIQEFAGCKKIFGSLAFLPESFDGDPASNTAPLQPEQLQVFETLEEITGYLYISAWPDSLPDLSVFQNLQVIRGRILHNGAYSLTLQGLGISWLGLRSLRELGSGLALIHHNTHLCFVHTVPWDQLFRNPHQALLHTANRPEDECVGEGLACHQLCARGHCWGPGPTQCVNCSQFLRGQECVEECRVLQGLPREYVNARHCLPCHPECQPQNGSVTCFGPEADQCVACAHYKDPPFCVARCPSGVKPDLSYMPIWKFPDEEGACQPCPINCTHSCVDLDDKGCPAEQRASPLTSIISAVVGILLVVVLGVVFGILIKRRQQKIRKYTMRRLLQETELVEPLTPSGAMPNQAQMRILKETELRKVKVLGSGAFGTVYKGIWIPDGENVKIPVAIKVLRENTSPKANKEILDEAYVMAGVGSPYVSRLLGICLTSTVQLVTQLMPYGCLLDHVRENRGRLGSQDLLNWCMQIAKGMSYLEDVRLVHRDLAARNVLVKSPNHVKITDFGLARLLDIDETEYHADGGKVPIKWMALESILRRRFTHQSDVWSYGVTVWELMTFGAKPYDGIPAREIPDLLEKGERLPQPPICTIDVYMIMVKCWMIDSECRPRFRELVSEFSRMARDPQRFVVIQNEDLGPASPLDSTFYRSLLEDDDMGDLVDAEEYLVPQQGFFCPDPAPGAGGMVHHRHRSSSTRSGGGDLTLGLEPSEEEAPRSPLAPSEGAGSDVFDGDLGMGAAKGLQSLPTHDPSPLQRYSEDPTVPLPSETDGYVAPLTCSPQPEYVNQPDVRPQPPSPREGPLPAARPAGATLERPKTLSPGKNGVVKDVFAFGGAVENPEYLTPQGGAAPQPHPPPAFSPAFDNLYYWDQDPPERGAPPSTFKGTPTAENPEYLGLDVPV
Chain of Epidermal growth factor receptor (P00533 25-1210 T790M limits assumed): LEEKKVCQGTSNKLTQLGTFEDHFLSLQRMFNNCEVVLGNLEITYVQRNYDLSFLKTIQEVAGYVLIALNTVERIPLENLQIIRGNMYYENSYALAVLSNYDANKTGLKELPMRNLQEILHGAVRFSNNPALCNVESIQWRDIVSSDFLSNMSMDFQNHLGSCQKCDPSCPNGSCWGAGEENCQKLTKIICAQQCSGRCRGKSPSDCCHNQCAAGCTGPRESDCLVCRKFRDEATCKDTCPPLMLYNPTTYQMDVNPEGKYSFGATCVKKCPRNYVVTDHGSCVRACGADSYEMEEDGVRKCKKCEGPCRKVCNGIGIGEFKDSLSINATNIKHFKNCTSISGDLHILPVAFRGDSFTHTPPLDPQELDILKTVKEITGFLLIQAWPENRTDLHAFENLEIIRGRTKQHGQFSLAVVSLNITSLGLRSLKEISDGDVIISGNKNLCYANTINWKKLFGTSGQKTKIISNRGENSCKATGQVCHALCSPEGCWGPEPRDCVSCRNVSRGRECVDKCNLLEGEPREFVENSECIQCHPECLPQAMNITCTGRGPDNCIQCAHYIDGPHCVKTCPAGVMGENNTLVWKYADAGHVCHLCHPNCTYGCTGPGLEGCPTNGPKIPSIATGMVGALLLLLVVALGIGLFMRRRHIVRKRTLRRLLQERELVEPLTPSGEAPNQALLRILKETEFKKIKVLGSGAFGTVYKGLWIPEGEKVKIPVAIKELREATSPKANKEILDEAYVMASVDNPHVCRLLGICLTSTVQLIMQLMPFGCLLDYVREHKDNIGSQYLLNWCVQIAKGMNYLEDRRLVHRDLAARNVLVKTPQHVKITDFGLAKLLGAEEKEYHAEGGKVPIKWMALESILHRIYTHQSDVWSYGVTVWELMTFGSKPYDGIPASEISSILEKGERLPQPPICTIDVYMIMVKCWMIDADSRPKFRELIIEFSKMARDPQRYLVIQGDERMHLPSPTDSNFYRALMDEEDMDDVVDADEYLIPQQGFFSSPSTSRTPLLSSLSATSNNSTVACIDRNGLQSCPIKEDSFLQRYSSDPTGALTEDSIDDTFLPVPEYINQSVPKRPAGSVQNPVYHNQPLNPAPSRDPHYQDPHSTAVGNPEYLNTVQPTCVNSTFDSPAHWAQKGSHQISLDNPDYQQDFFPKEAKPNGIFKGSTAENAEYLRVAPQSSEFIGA

Structure (SMILES)	IC50 (WI-38) [nM]	inhibition [16] [%]	IC50 [17] [nM]	IC50 [18] [nM]	Activity (Mus musculus [19]) [%]	Activity (Mus musculus [20]) [%]	Activity (Mus musculus [21]) [%]	Activity (Mus musculus [22]) [%]	Activity (Mus musculus [23]) [%]	Activity (Mus musculus [24]) [%]	Activity (Mus musculus [25]) [%]	Activity (Mus musculus [26]) [%]	Activity (Mus musculus [27]) [%]	Activity (Mus musculus [28]) [%]	Activity (Mus musculus [29]) [%]	Activity (Mus musculus [30]) [%]	Activity (Mus musculus [31]) [%]	Activity (Mus musculus [32]) [%]	further results
Cc1ccc(C2=N/C(=C/c3ccc(Cl)cc3)C(=O)NN2C(=O)Cc2nc3c(c(C)nn3-c3ccccc3)c(=O)[nH]2)cc1	29.4	72.6	422	634	-24.4	-16.14	2.62	50.22	62.01	121.31	176.8	229.74	44.83	31.95	-57.67	134.61	56.77	-37.61	Activity (HCT-116 [1]): 17.35%; Activity (HCT-116 [2]): 22.64%; Activity (HCT-116 [3]): 31.42%; Activity (HCT-116 [4]): 45.94%; fold change (FC) (HCT-116 [5]): 2.98; Activity (HCT-116 [6]): 10.37%; Activity (HCT-116 [7]): 2.72%; fold change (FC) (HCT-116 [8]): 30.79; fold change (FC) (HCT-116 [9]): 2; fold change (FC) (HCT-116 [10]): 18.5; fold change (FC) (HCT-116 [11]): 20; fold change (FC) (HCT-116 [12]): 16.5; fold change (FC) (HCT-116 [13]): 6.9; fold change (FC) (HCT-116 [14]): 3.8; Activity (HCT-116 [15]): Active
Cc1nn(-c2ccccc2)c2nc(C(=O)N3NC(=O)/C(=C/c4ccc(Cl)cc4)N=C3c3ccccc3)[nH]c(=O)c12	31.8				-27.57	-17.28	19.53	76	77.2	134.23	202.67	270.93	34.07	18.91	-53.49	174.47	74.77	-50.65	IC50 (MCF7): 44.3 nM
Cc1ccc(C2=N/C(=C\c3ccc(Cl)cc3)C(=O)NN2C(=O)c2nc3c(c(C)nn3-c3ccccc3)c(=O)[nH]2)cc1	26.4	54.5		11200	-29.47	-20.49	15.45	66.22	71.73	152.01	208.36	256.83	34.92	13.75	-50.74	113.22	58.15	-36.07	
Cc1nn(-c2ccccc2)c2nc(CC(=O)N3NC(=O)/C(=C\c4ccccc4)N=C3c3ccccc3)[nH]c(=O)c12	47.2	83.6	656	872	-23.98	-17.45	2.33	63.11	62.01	136.74	202.38	264.32	31.8	33.49	-56.93	69.18	52.65	-50.88	
